18 compounds from ChEMBL document CHEMBL3259769, “Symmetric adamantyl-diureas as soluble epoxide hydrolase inhibitors” (Bioorg Med Chem Lett, 2014) can be followed below.

≈ marks a conversion by molar mass, not a printed value.

The target in data set [1] is T1, Bifunctional epoxide hydrolase 2 (Homo sapiens, UniProt P34913).
T1 sequence (P34913 whole entry): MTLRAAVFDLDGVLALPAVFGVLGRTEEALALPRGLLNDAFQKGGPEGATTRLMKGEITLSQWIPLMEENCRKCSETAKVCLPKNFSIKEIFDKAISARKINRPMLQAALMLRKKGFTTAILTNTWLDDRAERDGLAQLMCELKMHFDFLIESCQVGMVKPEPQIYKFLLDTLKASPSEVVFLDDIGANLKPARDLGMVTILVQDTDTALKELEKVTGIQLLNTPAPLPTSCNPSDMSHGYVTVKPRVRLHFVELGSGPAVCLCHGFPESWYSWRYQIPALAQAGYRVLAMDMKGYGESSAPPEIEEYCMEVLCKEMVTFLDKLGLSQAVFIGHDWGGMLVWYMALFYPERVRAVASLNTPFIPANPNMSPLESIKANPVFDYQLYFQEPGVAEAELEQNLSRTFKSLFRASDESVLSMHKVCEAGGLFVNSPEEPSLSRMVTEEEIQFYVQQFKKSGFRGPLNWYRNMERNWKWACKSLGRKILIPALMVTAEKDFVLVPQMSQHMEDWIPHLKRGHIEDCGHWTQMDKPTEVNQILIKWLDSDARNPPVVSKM
The experiment in a line: Inhibition of recombinant human soluble epoxide hydrolase using CMNPC as substrate preincubated for 5 mins followed by substrate addition measured at 5 mins post substrate addition by fluorescence assay in presence of 0.1 mg/mL BSA.

Data set [2] has as its target T1, Bifunctional epoxide hydrolase 2. The experiment in a line: Displacement of ACPU from recombinant human soluble epoxide hydrolase after 1.5 hrs by FRET assay. The method in brief: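 Human sEH was preincubated with an equimolar amount of the fluorescent reporter ACPU for 2 h at rt. The complex (20 nM) was used in 100 mM sodium phosphate with 0.1% gelatin, pH 7.4, on gelatin-precoated plates. Inhibitor was added as 12 two-fold dilutions, with DMSO as control, and incubated 1.5 h. Fluorescence (ex 280/em 450 nm) was normalised to baseline and fitted to a three-state equilibrium model to give Ki.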

The target is the same in data set [3]. In words: Inhibition of recombinant human soluble epoxide hydrolase using CMNPC as substrate preincubated for 5 mins followed by substrate addition measured at 5 mins post substrate addition by fluorescence assay in presence of 1 mg/mL BSA.
Data set [4] is described as follows: Solubility of the compound in sodium phosphate buffer at pH 7.4 after 24 hrs by LC/MS/MS analysis. The data set is classed as physicochemical. The method in brief:
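Compound suspended in 0.1 M sodium phosphate buffer, pH 7.4, containing 1% DMSO, held 24 h at 30 °C, then 1 h at rt. Centrifuged 10,000 rpm for 10 min; supernatant diluted 5-fold in methanol, 15 min at rt to precipitate salt, then re-centrifuged. Supernatant stored at -20 °C until LC/MS-MS quantitation.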

Data set [5] is described as follows: Metabolic stability in human liver microsomes assessed as compound remaining at 1 uM after 30 mins by LC/MS/MS analysis in absence of NADPH. As to conditions: read-out: Stability. The data set is classed as ADME. The method in brief:
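Inhibitor added to human liver microsomes (1 mg/mL final) in 0.1 M potassium phosphate, pH 7.4, with 3 mM MgCl2 and 1 mM EDTA. After 5 min at 37 °C, buffer was added in place of NADPH generating system, then 30 min at 37 °C. Stopped with one volume methanol containing 200 nM CUDA surrogate. LC/MS/MS; % remaining; triplicate average.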

Data set [6] in a line: Metabolic stability in human liver microsomes assessed as compound remaining at 1 uM preincubated for 5 mins followed by NADPH addition measured after 30 mins by LC/MS/MS analysis. The data set is classed as ADME. To be noted: read-out: Stability. The method in brief: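 Human liver microsomes (1 mg/mL final) in 0.1 M potassium phosphate, pH 7.4, 3 mM MgCl2, 1 mM EDTA, were preincubated with inhibitor 5 min at 37 °C. Reaction was started with NADPH generating system and run 30 min at 37 °C. Quenched with one volume methanol containing 200 nM CUDA surrogate. LC/MS/MS; % remaining; triplicate average.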

The target in data set [7] is T2, Bifunctional epoxide hydrolase 2 (Homo sapiens) (UniProt P34913).
T2 sequence (whole entry): T1 sequence (P34913 whole entry)

Consider `O=C(NCCCCCCCCNC(=O)NCC12CC3CC(CC(C3)C1)C2)NCC12CC3CC(CC(C3)C1)C2`, for which the IC50 in data set [1] came to 7.3 nM.
Turning to `CC(NC(=O)NCCCCNC(=O)NC(C)C12CC3CC(CC(C3)C1)C2)C12CC3CC(CC(C3)C1)C2` (configuration not stated), the Ki in data set [2] turned out to be 2.7 nM. The results for the IC50 in data set [1] and in data set [3] were 1.2 nM and 2.5 nM, respectively. In data set [4], this compound came in with a solubility at 24 h of 10 µM (≈ 4.99 µg/mL). Besides, the remaining at 0.5 h, 1 µM came out at 92% in data set [5] and 24% in data set [6]. Further, the T1/2 in data set [7] stood at 8 min.
As for `O=C(NCCCCCCNC(=O)NCC12CC3CC(CC(C3)C1)C2)NCC12CC3CC(CC(C3)C1)C2`, the Ki in data set [2] worked out at 3.4 nM. The IC50 in data set [3] amounted to 0.7 nM. The compound further returned a solubility at 24 h in data set [4] of 50 µM (≈ 24.9 µg/mL). The remaining at 0.5 h, 1 µM in data set [5] amounted to 102%; in data set [6], 3%. This compound also had a T1/2 in data set [7] of 10 min.
Consider `CCC(CNC(=O)NCCCCCCCCNC(=O)NCC(CC)C12CC3CC(CC(C3)C1)C2)C12CC3CC(CC(C3)C1)C2` (configuration not stated), for which the IC50 in data set [1] was found to be 1440 nM.
In the case of `O=C(NCCCCCCCCNC(=O)NC1C2CC3CC(C2)CC1C3)NC1C2CC3CC(C2)CC1C3` (configuration not stated), the Ki in data set [2] is 2.4 nM. Moreover, the results for the IC50 in data set [1] and in data set [3] were 2.6 nM and 4.1 nM, respectively. This compound also showed a solubility at 24 h in data set [4] of 5 µM (≈ 2.49 µg/mL). For the same compound, the results for the remaining at 0.5 h, 1 µM in data set [5] and in data set [6] were 100% and 36%, respectively. Moreover, the T1/2 in data set [7] came to 2.5 min.
In the case of `O=C(NCCCCNC(=O)NCC12CC3CC(CC(C3)C1)C2)NCC12CC3CC(CC(C3)C1)C2`, the IC50 in data set [1] stood at 26.3 nM.
On the same count and under the same terms, next, `O=C(Nc1ccc(NC(=O)NC23CC4CC(CC(C4)C2)C3)cc1)NC12CC3CC(CC(C3)C1)C2`: 19.5 nM.
For the compound `O=C(NC12CC3CC(CC(C3)C1)C2)NC12CC3CC(CC(C3)C1)C2`, the figures for the IC50 in data set [1] and in data set [3] were 1.2 nM and 1.3 nM, respectively. In data set [4], this compound returned a solubility at 24 h of 5 µM (≈ 1.64 µg/mL). In addition, the figures for the remaining at 0.5 h, 1 µM in data set [5] and in data set [6] were 93% and 19%, respectively.
Take `O=C(NCC1CCN(C(=O)NCC23CC4CC(CC(C4)C2)C3)CC1)NCC12CC3CC(CC(C3)C1)C2`: the IC50 in data set [1] was determined as 39.7 nM.
The same measure, in the same setting: to `O=C(NCCCCCCCCNC(=O)NC12CC3CC(CC(C3)C1)C2)NC12CC3CC(CC(C3)C1)C2` belongs 997 nM; to `CCC(CNC(=O)NCCCCNC(=O)NCC(CC)C12CC3CC(CC(C3)C1)C2)C12CC3CC(CC(C3)C1)C2` (configuration not stated), 2.3 nM; to `O=C(NCC12CC3CC(CC(C3)C1)C2)Nc1ccc(NC(=O)NCC23CC4CC(CC(C4)C2)C3)cc1`, 780 nM.
Still for that read-out and setting: next, `O=C(NCCCCNC(=O)NC12CC3CC(CC(C3)C1)C2)NC12CC3CC(CC(C3)C1)C2`: 7.2 nM.
Turning to `CC(NC(=O)NCCCCCCCCNC(=O)NC(C)C12CC3CC(CC(C3)C1)C2)C12CC3CC(CC(C3)C1)C2` (configuration not stated), the Ki in data set [2] worked out at 3.1 nM. For the same compound, the IC50 came to 0.5 nM in data set [1] and 0.8 nM in data set [3]. For the same compound, the solubility at 24 h in data set [4] was found to be 10 µM (≈ 5.55 µg/mL). Also, the figures for the remaining at 0.5 h, 1 µM in data set [5] and in data set [6] were 100% and 11%, respectively. The compound also registered a T1/2 in data set [7] of 11 min.
The compound `O=C(NC1CCCCC1)NC1CCCCC1` [1,3-DICYCLOHEXYLUREA] yielded a solubility at 24 h in data set [4] of 5 µM (≈ 1.12 µg/mL). Besides, the remaining at 0.5 h, 1 µM in data set [5] came to 100%; in data set [6], 22%.
As for `CC(NC(=O)Nc1ccc(NC(=O)NC(C)C23CC4CC(CC(C4)C2)C3)cc1)C12CC3CC(CC(C3)C1)C2` (configuration not stated), the IC50 in data set [1] came out at 161 nM.
Same read-out and setting: to `O=C(NCCCCNC(=O)NC1C2CC3CC(C2)CC1C3)NC1C2CC3CC(C2)CC1C3` (configuration not stated) belongs 10.4 nM.
Same read-out and setting: to `O=C(NCCNC(=O)NCC12CC3CC(CC(C3)C1)C2)NCC12CC3CC(CC(C3)C1)C2` belongs 179 nM.

Broadly, the IC50 is the point on the concentration scale where inhibition reaches its midpoint. The term Ki denotes a measure of affinity in units of concentration, obtained from inhibition or displacement. By solubility is commonly meant how much of the substance goes into solution per volume.
